Source: PubChem BioAssay (several laboratories)
Compounds with a hit are over-represented: about 1.3% of the library has one in this group of screens.
Hep lipid drop: inhibitors of hepatocyte lipid droplet formation, primary screen, imaging, high-throughput imaging, BODIPY stain; 240,000 tested, 0.4% active; inhibition, % at 6.5 µM; AID 1656, 2009; AML12 mouse hepatocytes, oleate lipid droplets;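 active = lipid droplet intensity inhibited by at least 50%, with more than 500 cells counted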
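Material – AML12 mouse liver cells · Also added – oleate loading, 100 µM · Compound dosing – 6.5 µM single-point dosing · Times – overnight treatment with compound plus oleate · Measured by – fluorescence imaging, 20x objective, two fields per well · Read-out – percent inhibition of filter-corrected integrated lipid droplet intensity per well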
HCV core dimer: inhibitors of HCV core protein dimerization, primary screen, biochemical, TR-FRET, high-throughput; TR-FRET GST/Flag-core106 dimerization, 1536-well; 300,000 tested, 0.33% active; AID 1899, 2009; inhibition, % at 5 µM;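 active = inhibition above the mean of all tested compounds plus 3 SD, set per screening campaign, cut at about 45% in these data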
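System: GST-tagged and Flag-tagged HCV core protein residues 1-106 / Input: core106 proteins, GST 13.5 nM and Flag 17 nM / Buffer or medium: KF-containing HEPES buffer, pH 7.45, DTT, CHAPS, BSA / Probe or stimulus: Eu-anti-GST and XL665-anti-Flag labelled anti-tag antibodies / Schedule: 4 h, 22.5 °C incubation / Technique: TR-FRET 671 and 617 nm emission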
HCV NS3 hel inh: inhibitors of HCV NS3 helicase, primary screen, biochemical, Cy5 molecular beacon fluorescence. Hepatitis C virus NS3 helicase. NS3 helicase DNA unwinding. inhibition, % at 10.9 µM. 290,000 tested, 0.56% active;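 active = inhibition above the mean of all tested compounds plus 3 SD, set per campaign, cut at about 35% in these data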;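 also: 0% = DMSO wells and 100% = thioflavine S control wells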
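Assay system: hepatitis C virus NS3 helicase domain fragment enzyme. Also added: annealed dual-labelled DNA beacon duplex, ATP-started. Timing: 1 h reaction at 25 °C, ATP-initiated. Technique: Cy5 fluorescence at 0 and 60 min, beacon hairpin quenching. Evaluation: % inhibition of unwinding. Replication: one well per compound.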
TbMetRS inhib: T. brucei MetRS inhibitors, primary screen, biochemical, luminescence. purified T. brucei MetRS, ATP depletion, Kinase-Glo luminescence. 360,000 tested, 0.4% active. methionyl-tRNA synthetase (Trypanosoma brucei brucei). AID 624268, 2012. inhibition, % at 11.9 µM;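 active = inhibition above a per-plate cutoff of the control wells' mean inhibition plus 3 SD, cut at about 5.5% in these data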;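 also: 0% = DMSO wells median and 100% = median of wells with control inhibitor compound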
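Dosing: 11.9 µM single point; system: parasite MetRS enzyme; technique: luminescence of leftover ATP; times: 15 min enzyme-compound preincubation, 2 h reaction, 10 min detection, 25 °C; replicates: each compound tested once; read-out basis: percent inhibition relative to median high and low control wells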
NS3 helicase cf: HCV NS3 helicase inhibitors, retest, confirmation, biochemical, Cy5 molecular beacon fluorescence, triplicate | shares compounds with HCV NS3 hel inh | inhibition, % at 10.9 µM | NS3 helicase DNA unwinding | 1,600 tested, 31% active;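 active = inhibition above the mean of all tested compounds plus 3 SD, cutoff set per campaign, cut at about 36% in these data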
FID counter trip: compounds displacing fluorescent DNA intercalator, artefact control for HCV NS3 helicase inhibitor project, biochemical, FID fluorescence, triplicate; 1,600 tested, 4% active; inhibition, % at 7.9 µM; shares compounds with HCV NS3 hel inh; DNA fluorescent intercalator displacement; in the data active = inhibition above about 37%;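 also: 0% = vehicle and 100% = reference compound; higher means more displacement of ethidium bromide from the DNA hairpin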
DNA FID DR: compounds displacing fluorescent intercalator from DNA, dose response, counter-screen for HCV NS3 helicase inhibitor project, biochemical, fluorescence | AID 2172, 2009 | IC50, µM | 120 tested, under 10 active | fluorescent intercalator displacement from DNA | shares compounds with HCV NS3 hel inh; call rule not given here
The depositor's hits bear a star; x = not tested or not shown.

SMILES	Hep lipid drop	HCV core dimer	HCV NS3 hel inh	TbMetRS inhib	NS3 helicase cf	FID counter trip	others
CN(C)c1ccc(O)c2c1CC1CC3[C@@H](N(C)C)C(=O)C(C(N)=O)=C(O)[C@]3(O)C(=O)C1=C2O (stereo partly drawn)	-14.8	5.3	38.7*	-1.4	36.3*	15.7	DNA FID DR=>79.4
O=C1Nc2ccccc2/C1=C\C(=O)c1ccccc1	-4.7	-5.9	-15.3	-1.3	x	x
O=C(/C=C/c1cccc(C(F)(F)F)c1)NNC(=O)c1ccncc1	x	x	x	-0.5	x	x
COc1ccc(-c2cc(Cl)cc3c(=O)c4ccccc4n(C)c23)cc1F	-6.5	9.2	66.5*	-0.3	-3.2	-10.1
O=C(O)/C(CC(=O)c1ccc(Cl)cc1)=N/Nc1ccc([N+](=O)[O-])cc1[N+](=O)[O-]	11.3	18.1	37.6*	-1.2	52.4*	55.5*
COc1ccccc1N1C(=N)S/C(=C\c2ccc(-c3ccccc3C(=O)O)o2)C1=O	2.4	-13.3	41.1*	0.7	40.2*	-18.7
CC(C)CNC(=O)C1Nc2ccc(OC(F)(F)F)cc2C2C=CCC12 (stereo not drawn)	x	8.4	x	-0.2	x	x
CC1CCCC(NC(=O)COC(=O)COc2ccc(C#N)cc2)C1C (stereo not drawn)	x	x	x	0.3	x	x
Cc1ccc(C)c(NC(=O)CN(C)C(=O)Cc2ccc(Cl)cc2Cl)c1	-11.3	-10.1	11.5	-0.8	x	x
NC(=O)Cn1c(=O)n(Cc2ccco2)c(=O)c2c3c(sc21)CCCCC3	x	29.9	38.7*	0.3	4.8	-13.0
Fc1cccc(Cl)c1C1Nc2cccc3cccc(c23)N1	-8.9	9.2	45.4*	-0.3	-19.8	31.2
CCOc1ccc(C(=O)Nc2nnc(S(=O)(=O)N(C)Cc3ccco3)s2)cc1	-17.6	1.7	56.5*	-0.4	2.0	-5.3
O=[N+]([O-])c1cc([N+](=O)[O-])c2oc(-c3ccccc3)c(Br)c2c1O	-5.2	x	44.8*	0.5	74.5*	67.5*
Cc1cc2nc(=O)c(/C=C3\C=Nc4ccccc43)c(N)n2o1	31.0	-1.8	42.9*	-0.3	-3.5	16.4
COc1cc(Br)c(-c2sc(Nc3ccccc3)n[n+]2-c2ccc(F)cc2)cc1OC	x	-34.6	45.3*	-0.2	12.7	-5.0
O=C(O)c1ccc2c(c1)C(=O)/C(=C\c1ccco1)C2=O	6.9	-18.7	62.5*	0.4	-14.8	10.8
O=C(C[C@H]1C(=O)N(C2CCCCC2)C[C@@H]1c1ccccc1)Nc1ccc(Br)cc1	x	x	x	1.9	x	x
Cn1c(N)c(C(=O)CSc2nnc3n2CCCCC3)c(=O)n(C)c1=O	x	x	x	-0.2	x	x
Cn1c2ccccc2c(=O)c2ccc(-c3ccc4c(c3)OCO4)cc21	5.8	20.2	42.8*	0.0	7.0	1.6
C=CCOc1ccccc1CN(CCc1ccccc1)C(=O)c1cccc(S(C)(=O)=O)c1	-14.1	3.0	-10.8	-0.9	x	x
C[C@@H]1CCCCO[C@H](CN(C)C(=O)Nc2ccc(F)cc2)[C@@H](C)CN([C@H](C)CO)C(=O)c2cc(NC(=O)c3ccccc3)ccc2O1	x	x	x	-0.9	x	x
COC(=O)/C=c1/s/c(=C(/C#N)C(=O)N2CCOCC2)n(-c2ccccc2)c1=O	-5.7	-4.8	4.6	0.0	x	x
O=C(O)CCn1cc(C(=O)O)c(-c2ccccc2)n1	-1.0	0.5	45.0*	-0.3	-12.3	2.3
O=C(Nc1ccccc1N1CCCC1)c1cccc(-c2cc3ccccc3oc2=O)c1	-13.0	37.2	42.0*	0.4	-5.6	-31.2
COc1ccccc1NC(=O)c1nnn(CC(=O)Nc2ccccc2)c1N	-44.9	0.8	1.6	-0.3	x	x
SMILES	Hep lipid drop	HCV core dimer	HCV NS3 hel inh	TbMetRS inhib	NS3 helicase cf	FID counter trip	others
Cc1c(C(=O)NC(=S)NCc2cccnc2)cccc1[N+](=O)[O-]	14.3	-7.8	1.6	0.0	x	x
CSc1ccc(/C=N/Nc2cccc(C(=O)O)c2)cc1	-2.2	x	38.0*	-1.1	76.3*	-5.2
COc1ccc(N2Cc3ccc(C(=O)N/N=C\c4ccc(O)cc4O)cc3C2)cc1	-14.7	68.3*	39.8*	x	30.5	-7.8
N#Cc1c(C(F)(F)F)cc(-c2ccco2)nc1SCc1ccncc1	x	6.2	43.8*	-0.5	-9.2	4.0
COC(=O)/C=C1\OCc2ccccc21	x	x	x	0.2	x	x
Cc1nn(C)c(=O)n1N(C)c1ncc(C(F)(F)F)cc1Cl	11.5	-4.3	1.6	0.0	x	x
CC(C)CNC(=O)c1cccc2c1-c1ccccc1C2=O	-5.3	-4.2	-0.7	-0.5	x	x
O=C(O)c1cc([N+](=O)[O-])ccc1Nc1ccccc1	-0.2	-5.7	14.0	0.1	x	x
COCCNC(=O)C1CCCN(C(=O)c2ccc(OC)c(F)c2)CC1 (stereo not drawn)	x	x	x	0.3	x	x
NC(=O)c1ccc2c(=O)c(O)c(-c3cc(Cl)c(N)c(Cl)c3)[nH]c2c1	x	-3.3	38.5*	-0.1	5.9	11.9
CCCCCNC(=O)C1C(=O)Nc2ccccc2C(=O)N1c1c(C)cccc1C (stereo not drawn)	x	x	x	-0.8	x	x
CSCc1cc(C(=O)NCCN2CCOCC2)c(N)s1	x	x	x	-0.4	x	x
CC(=C\c1ccco1)/C=C1/SC(=S)N(CC(=O)O)C1=O	13.5	-2.0	44.8*	0.4	3.1	-1.0
O=[N+]([O-])c1ccc(COc2ncnc3ccccc23)cc1	-5.6	-0.8	1.2	-0.7	x	x
CCCOC(=O)/C(=C\c1ccc([N+](=O)[O-])o1)NC(=O)c1ccccc1	-6.8	-6.4	38.2*	-0.1	-16.2	-4.2
CNc1ccc(Br)cc(C(=O)/C=C/c2ccc(Cl)cc2Cl)c1=O	2.6	44.9	38.5*	0.7	74.3*	13.8	DNA FID DR=>79.4
CC1(C)CC(=O)C2=C(C1)OC1=C(C(=O)CC(C)(C)C1)C2c1ccccc1Cl	x	x	x	0.1	x	x
O=C(Nc1nc(-c2ccco2)c(-c2ccco2)s1)C1CCC1	-16.7	7.8	57.9*	-0.6	46.8*	18.5	DNA FID DR=>79.4
